The results in this text go back to ChEMBL document CHEMBL3297709, “High affinity ligands and potent antagonists for the α1D-adrenergic receptor. Novel 3,8-disubstituted [1]benzothieno[3,2-d]pyrimidine derivatives” (Eur J Med Chem, 2014).

What is called Ki is a dissociation constant, usually derived from enzyme kinetics or from competition with a known ligand. For orientation: pKb means −log10 of the Kb, conventionally taken in molar units.

In test [1] the target is T1, Alpha-1D adrenergic receptor (Homo sapiens, UniProt P25100).
T1 sequence (P25100 whole entry): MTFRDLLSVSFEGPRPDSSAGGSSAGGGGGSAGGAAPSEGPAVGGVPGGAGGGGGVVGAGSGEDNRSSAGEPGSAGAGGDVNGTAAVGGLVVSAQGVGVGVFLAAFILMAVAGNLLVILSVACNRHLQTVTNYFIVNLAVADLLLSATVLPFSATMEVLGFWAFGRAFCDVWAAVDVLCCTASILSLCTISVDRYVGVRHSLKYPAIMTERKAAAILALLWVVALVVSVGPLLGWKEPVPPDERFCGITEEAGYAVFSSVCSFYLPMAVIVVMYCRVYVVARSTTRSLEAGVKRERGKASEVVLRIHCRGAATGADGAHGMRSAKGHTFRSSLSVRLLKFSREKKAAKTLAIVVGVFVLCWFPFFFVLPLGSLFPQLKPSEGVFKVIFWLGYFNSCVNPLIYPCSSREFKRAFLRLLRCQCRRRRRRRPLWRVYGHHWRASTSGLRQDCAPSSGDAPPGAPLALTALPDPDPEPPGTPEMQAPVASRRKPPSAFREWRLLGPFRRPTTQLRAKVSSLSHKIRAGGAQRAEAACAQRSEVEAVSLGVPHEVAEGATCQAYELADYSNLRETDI
The experiment in a line: Displacement of [125I]BE2254 from human alpha1d receptor expressed in HEK293 cells. The test is classed as cell-based. Summed up: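 Membranes from HEK293 cells stably transfected with human α1A, α1B or α1D receptor cDNA, selected under 400 µg/mL geneticin. Competition against 50 pM [125I]BE2254; nonspecific binding defined with 10 µM phentolamine. Curves fitted by nonlinear regression. Mean ± SE of three experiments run in duplicate.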
For orientation: Loss of bound radioactivity is the signal in a displacement assay; it reports binding, not function.

Test [2] deals with T2, Alpha-1A adrenergic receptor (Rattus norvegicus) (UniProt P43140).
T2 sequence (whole entry): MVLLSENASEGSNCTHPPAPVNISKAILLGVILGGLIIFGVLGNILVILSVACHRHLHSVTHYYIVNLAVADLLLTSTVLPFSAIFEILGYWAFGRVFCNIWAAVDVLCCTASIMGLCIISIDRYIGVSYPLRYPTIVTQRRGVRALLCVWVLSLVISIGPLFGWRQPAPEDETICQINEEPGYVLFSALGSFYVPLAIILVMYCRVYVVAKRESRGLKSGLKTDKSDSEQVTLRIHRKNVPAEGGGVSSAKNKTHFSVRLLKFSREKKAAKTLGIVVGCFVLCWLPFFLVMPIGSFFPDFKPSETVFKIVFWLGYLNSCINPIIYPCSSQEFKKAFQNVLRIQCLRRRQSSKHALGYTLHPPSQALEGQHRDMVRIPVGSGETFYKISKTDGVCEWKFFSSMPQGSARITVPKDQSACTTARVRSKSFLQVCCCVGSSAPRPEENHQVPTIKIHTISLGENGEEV
Nature of the test: Antagonist activity at alpha1A adrenoceptor in Wistar rat vas deferans assessed as decrease in noradrenaline induced contractions at 0.1 uM. Further details: scale not given: the % may be the effect or the level left. Put shortly:
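Male Wistar rat (275-300 g) prostatic vas deferens in 20 mL organ bath, physiological salt solution, 37 °C, 5% CO2:95% O2, pH 7.4. Primed twice with 10 µM (-)-NA, 45 min wash/equilibration, then cumulative (-)-NA curve recorded isotonically. Antagonist incubated 30–60 min before repeat curve. pKb = log(DR-1) - log[B] from ED50 ratio; mean ± SE of 4–5 experiments.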

The target of test [3] is T3, Alpha-1D adrenergic receptor (Rattus norvegicus) (UniProt P23944).
T3 sequence (whole entry): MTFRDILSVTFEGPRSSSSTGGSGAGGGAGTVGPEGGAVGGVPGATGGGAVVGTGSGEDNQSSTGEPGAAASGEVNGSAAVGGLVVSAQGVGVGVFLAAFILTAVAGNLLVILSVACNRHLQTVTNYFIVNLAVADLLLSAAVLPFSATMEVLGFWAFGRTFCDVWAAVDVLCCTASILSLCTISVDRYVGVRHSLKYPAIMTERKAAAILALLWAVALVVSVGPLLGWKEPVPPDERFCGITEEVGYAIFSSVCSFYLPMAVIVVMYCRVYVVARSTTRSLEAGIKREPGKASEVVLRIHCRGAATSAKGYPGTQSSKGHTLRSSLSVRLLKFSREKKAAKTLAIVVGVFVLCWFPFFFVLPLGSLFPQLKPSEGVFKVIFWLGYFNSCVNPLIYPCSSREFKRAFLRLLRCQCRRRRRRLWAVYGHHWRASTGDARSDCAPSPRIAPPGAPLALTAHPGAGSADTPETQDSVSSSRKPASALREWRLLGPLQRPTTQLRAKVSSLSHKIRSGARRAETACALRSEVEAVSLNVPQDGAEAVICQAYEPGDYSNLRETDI
Nature of the test: Antagonist activity at alpha1D adrenoceptor in Wistar rat thoracic aorta assessed as decrease in noradrenaline induced contractions at 0.1 uM. Also on record: scale not given: the % may be the effect or the level left. Summed up:
(§1)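 Endothelium-denuded helicoidal thoracic aorta strips (15 x 3 mm) from male Wistar rats, Krebs solution, 1 g tension, ≥2 h equilibration. Cumulative (-)-NA curves recorded isometrically at 1 h intervals, third as control. Antagonist equilibrated 60 min before fourth curve. NA solutions held 0.05% Na2S2O4. pKb = log(DR-1) - log[B]; mean ± SE of 4–5 experiments.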

Test [4] has as its target T4, Alpha-1B adrenergic receptor (Rattus norvegicus) (UniProt P15823).
T4 sequence (whole entry): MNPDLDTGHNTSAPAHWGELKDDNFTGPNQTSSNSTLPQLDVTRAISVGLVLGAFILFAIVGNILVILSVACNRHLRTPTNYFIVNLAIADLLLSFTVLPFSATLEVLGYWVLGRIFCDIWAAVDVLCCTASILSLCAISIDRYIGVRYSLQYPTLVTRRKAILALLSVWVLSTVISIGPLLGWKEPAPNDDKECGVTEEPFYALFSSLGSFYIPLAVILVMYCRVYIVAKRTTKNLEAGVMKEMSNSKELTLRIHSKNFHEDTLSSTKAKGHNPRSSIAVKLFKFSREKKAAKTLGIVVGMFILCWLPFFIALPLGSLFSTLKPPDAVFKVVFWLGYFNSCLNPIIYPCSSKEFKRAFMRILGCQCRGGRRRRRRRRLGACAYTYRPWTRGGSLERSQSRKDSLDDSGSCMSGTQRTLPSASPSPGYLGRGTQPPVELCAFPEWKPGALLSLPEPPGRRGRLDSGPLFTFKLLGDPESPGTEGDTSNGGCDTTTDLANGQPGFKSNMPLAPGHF
Nature of the test: Antagonist activity at alpha1B adrenoceptor in Wistar rat spleen assessed as decrease in phenylephrine induced contractions at 0.1 uM. Further details: scale not given: the % may be the effect or the level left. Put shortly:
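Wistar rat spleen strips under 1 g resting tension, equilibrated 2 h, with 4 µM (±)-propranolol to block β-adrenoceptors. Cumulative phenylephrine curves measured isometrically at 30 min intervals, first discarded, second as control. Antagonist incubated 30–60 min before repeat curve. pKb from ED50 dose ratio via pKb = log(DR-1) - log[B]; mean ± SE of 4–5 experiments.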

Test [5] has as its target T3, Alpha-1D adrenergic receptor (Rattus norvegicus). The experiment in a line: Antagonist activity at alpha1D adrenoceptor in Wistar rat thoracic aorta assessed as noradrenaline induced contractions. Summed up:
as §1

As to `COc1ccccc1N1CCN(CCn2c(=O)[nH]c3c(sc4ccc(NC(=O)CCCC(=O)N(C)Cc5ccccc5)cc43)c2=O)CC1`, the Ki in test [1] is 0.0562 nM. In addition, the Activity stood at 90% in test [2], 100% in test [3] and 100% in test [4]. Besides, the pKb in test [5] turned out to be 9.15.

Consider `COc1ccccc1N1CCN(CCn2c(=O)[nH]c3c(sc4ccc(NC(=O)CCCC(=O)NCc5ccccc5)cc43)c2=O)CC1`, for which the Ki in test [1] is 0.141 nM. Moreover, the Activity in test [2], in test [3] and in test [4] was 100% in each case. Also, the pKb in test [5] was 8.64.
